The record followed here is publication PMC10984326 (Chemistry & biodiversity, 2023).

Experiment [1] has as its system A375 cells. As to the kind of experiment: Wound-healing. The note with it: for Inhibition of migration of A375 cells: after 20, 48 and 54 h, 7b 3.5 μM, 7c 4.3 μM. It counts as cell-based, human.
In experiment [2] the test system is A375 cells. As to the kind of experiment: Flow cytometry analysis of cell cycle. Format: cell-based, human. The note with it: for Cell cycle arrest: 5 x IC50; for Sub-G1 DNA content relative to control: 72 h, 5 x IC50 (7b 17.5 μM, 7c 21.5 μM), vs 0.2% DMSO.
Experiment [3] has as its system Human primary dermal fibroblasts. As to the kind of experiment: MTT cell viability assay, non-cancerous fibroblasts. It counts as cell-based. The note with it: IC50 of cancer cells compared with IC50 of human fibroblasts. A digest of the protocol: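 Primary dermal fibroblasts were grown in fibroblast basal medium with low-serum growth supplement at 37°C, 5% CO2. Cells were seeded at 2×10^3/well, and after 24 h were exposed for 72 h to test compound (DMSO solution, up to 10 μM) or 0.1% DMSO. MTT was added for 4 h and the formazan dissolved in DMSO, with absorbance at 540 nm. IC50 came from non-linear regression, and SI from comparing A375 and 35404 IC50s with fibroblast IC50.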
(Tetrazolium assays rely on reduction of a dye to a coloured formazan, in cell work by metabolically active cells.)

Experiment [4] deals with 35404 cells. As to the kind of experiment: MTT cell viability assay, patient-derived melanoma metastasized to brain. It counts as cell-based, human. The conditions noted are these: read-out: Antiproliferative activity (IC50, μM) 35404 cells, 72 h treatment, up to 10 μM, mean±SD (n=4), IN = inactive.

In experiment [1] (4 h of treatment, 3.5 μM (IC50), 0 h = 100%, control 76%), `Cc1cc(C(=O)/C(=C\c2cccc(F)c2)c2cccc(F)c2)c(C(=O)N2CCCCC2)c(=O)[nH]1` [Compound 7b, (Z)-4-(2,3-bis(3-fluorophenyl)acryloyl)-6-methyl-3-(piperidine-1-carbonyl)pyridin-2(1H)-one] came in with a Wound surface area of 93%. Moreover, the “Inhibition of migration of A375 cells” value in experiment [1] is “statistically significant inhibition of migration”. Also, the Cell cycle arrest result in experiment [2] (24 h) is “transient G2 and/or M phase arrest”; in experiment [2] (48 h and 72 h) it was “substantial G1 arrest”. In experiment [2] (24 h, 5 x IC50 (17.5 μM)), the “DNA fragmentation (sub-G1 DNA)” value is given as “Statistically significant DNA fragmentation”. Besides, the “Sub-G1 DNA content relative to control” value in experiment [2] is “statistically significant increases”.

As to `COc1ccc(/C=C(\C(=O)c2cc(C)[nH]c(=O)c2C(=O)N2CCCCC2)c2ccc(OC)c(C)c2)cc1C` [Compound 7c, (Z)-4-(2,3-bis(4-methoxy-3-methylphenyl)acryloyl)-6-methyl-3-(piperidine-1-carbonyl)pyridin-2(1H)-one], in experiment [1], the “Inhibition of migration of A375 cells” value is recorded as “statistically significant inhibition of migration”. For the same compound, in experiment [2] (48 h and 72 h), the Cell cycle arrest entry is “substantial G1 arrest”. Also, the “Sub-G1 DNA content relative to control” value in experiment [2] is “statistically significant increases”. Besides, the “SI (selectivity index)” value in experiment [3] is on record as >2.

In the case of `Cc1cc(C(=O)/C(=C\c2ccc(C)c(Cl)c2)c2ccc(C)c(Cl)c2)c(C(=O)N2CCCCC2)c(=O)[nH]1` [Compound 7g, (Z)-4-(2,3-bis(3-chloro-4-methylphenyl)acryloyl)-6-methyl-3-(piperidine-1-carbonyl)pyridin-2(1H)-one], in experiment [4], the concentration for half-maximal inhibition (IC50) was 0.4 ± 0.2 µM. The “SI (selectivity index)” value in experiment [3] is given as >20.

As usually defined, the IC50 is the midpoint of a concentration-inhibition curve.
